In the library only some 2.4% were active in any assay of this set; here they are far more common.
MEX-5 binding: C. elegans MEX-5 TCR-2 RNA binding activity; Q9XUB2; MEX-5/FITC-TCR2 RNA binding, fluorescence polarization; active compounds read low; activity score (negative = inhibition of binding), % at 10 µM; hit rate 0.38% among 300,000; AID 1832;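 active = inhibition past about -25% in most replicates, and total fluorescence under double the plate's negative control median, limit read from the data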;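 also: 0% = DMSO and -100% = 5 µM competing unlabeled TCR2 RNA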
EBV gp42 inh: inhibitors of Epstein-Barr virus glycoprotein 42. inhibition, % (tested at 21.74 µM). Q1HVG2. hit rate 0.42% among 220,000. Fluorescence polarization binding assay, mP read-out; in the data active = inhibition above about 50%
RanGTP-Imp inh: inhibitors of RanGTP-importin-beta interaction, primary screen, biochemical, FRET, CFP-Ran, YFP-importin-beta, homogeneous. inhibition, % (test concentration not listed). hit rate 1.1% among 300,000. cell-free CFP-Ran/YFP-importin-beta FRET ratio;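 active = more than half of the replicate wells show a fall in the fluorescence ratio signal beyond about 16%, limit read from the data, passing the limit was not always enough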;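 also: 0% = DMSO wells and 100% = Ran loaded with GDP instead of GTP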
Runt-SMMHC FRET: Runt domain-CBFb-SMMHC interaction inhibition. inhibition, % at 20 µM. AID 1434. hit rate 0.74% among 220,000. Cerulean-Runt/Venus-CBFb-SMMHC FRET ratio 530/480, 1 h. Q01196+Q13951;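 active = mean inhibition across duplicate retests at 20 µM reaching about 50%, limit read from the data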;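 also: 0% = DMSO wells and 100% = wells with excess untagged CBFb-SMMHC; inhibitors lower the FRET ratio by blocking Runt binding to CBFb-SMMHC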
Target sequence (Q01196 whole entry, looked up, the tested form may be a part): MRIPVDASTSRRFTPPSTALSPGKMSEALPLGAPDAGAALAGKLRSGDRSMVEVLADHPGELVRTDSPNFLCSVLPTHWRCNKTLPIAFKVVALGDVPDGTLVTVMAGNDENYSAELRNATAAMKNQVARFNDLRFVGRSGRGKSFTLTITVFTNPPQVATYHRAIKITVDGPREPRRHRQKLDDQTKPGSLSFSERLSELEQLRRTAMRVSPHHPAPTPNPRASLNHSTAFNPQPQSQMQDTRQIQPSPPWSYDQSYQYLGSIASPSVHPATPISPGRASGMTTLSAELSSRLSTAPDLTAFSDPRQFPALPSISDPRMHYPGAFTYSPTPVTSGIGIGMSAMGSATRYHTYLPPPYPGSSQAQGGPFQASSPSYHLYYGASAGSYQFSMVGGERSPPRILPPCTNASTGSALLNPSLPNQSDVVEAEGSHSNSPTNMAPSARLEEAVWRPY
Target sequence (Q13951 whole entry, looked up, the tested form may be a part): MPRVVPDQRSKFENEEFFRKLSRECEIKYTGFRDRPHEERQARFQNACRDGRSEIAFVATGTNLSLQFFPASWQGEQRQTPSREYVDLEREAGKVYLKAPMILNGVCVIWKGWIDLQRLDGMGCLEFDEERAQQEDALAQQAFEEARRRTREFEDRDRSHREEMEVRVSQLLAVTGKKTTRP
Runt-CBFb FRET: blocks binding of human RUNX1 Runt domain to CBFb | inhibition, % at 20 µM | hit rate 0.46% among 220,000 | Q01196+Q13951 | Cerulean-Runt/Venus-CBFb FRET ratio 530/480, 1 h | AID 1496;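 active = inhibition over about 50% at 20 µM in the single-dose screen, limit read from the data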;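 also: 0% = DMSO wells and 100% = excess unlabeled CBFb competitor control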
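Assay system: Cerulean-Runt domain fusion protein, energy donor; Signal: fluorescence energy transfer, 422 nm excitation, 530/480 nm emission; Timing: 1 h compound exposure, room temperature; Control set: unlabeled CBFb; Medium: Tris buffer pH 7.5 with salts and BSA; Compound: single test concentration of 20 µM, 1% DMSO final; Probe or stimulus: Venus-CBFb 100 nM.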
LANA-H2A inh: blocks KSHV LANA binding to histone H2A/H2B; Q9QR71; cell-free LANA-H2A/H2B peptide, fluorescence polarization; inhibition, % (concentration not given with the values); hit rate 0.6% among 320,000; AID 2629; in the data active = inhibition mostly above about 10%, no sharp cut-off; inactive = mostly below about 6.7%
* hit, by the source's call.

For COc1cc(Cn2c(N)c(C#N)c3nc4ccccc4nc32)cc(OC)c1 the results were MEX-5 binding 1.7, EBV gp42 inh -0.7, RanGTP-Imp inh 37.9*, Runt-SMMHC FRET 113.4*, Runt-CBFb FRET 72.0* and LANA-H2A inh -2.6.
For CCn1c(=O)cc(SCC(=O)N2CCN(c3ccccc3F)CC2)c2ccccc21 the results were MEX-5 binding 1.2, EBV gp42 inh -16.0, RanGTP-Imp inh 0.7, Runt-SMMHC FRET 0.6, Runt-CBFb FRET -1.9 and LANA-H2A inh 2.7.
Screening CCN(CC)c1ccc(/C=C(\C#N)C(N)=S)cc1 returned MEX-5 binding 7.7, EBV gp42 inh -200.1, RanGTP-Imp inh 3.2, Runt-SMMHC FRET -27.7, Runt-CBFb FRET -18.4 and LANA-H2A inh 18.2.
Screening COc1ccc(CCNC(=O)c2cc3c(=O)n4ccccc4nc3n(CCCN3CCOCC3)c2=N)cc1OC returned MEX-5 binding -1.5, RanGTP-Imp inh 16.2* and LANA-H2A inh 3.2.
Cc1cc(-c2ccccc2)c(C#N)c(=S)[nH]1 was read as MEX-5 binding 0.1, EBV gp42 inh 82.7*, RanGTP-Imp inh 0.5, Runt-SMMHC FRET 3.9 and Runt-CBFb FRET -0.9.
COc1cc2c(cc1OC)CN(C1CCC(C)CC1)CC2 (configuration not stated) was read as MEX-5 binding 0.6, RanGTP-Imp inh 1.7 and LANA-H2A inh 1.7.
Screening O=C(NC1CCCC1)c1cc2c(=O)n3ccccc3nc2s1 returned LANA-H2A inh 3.0.
For CCN(C[C@H]1N[C@@](Cc2ccccc2)(C(=O)OC)[C@H]2C(=O)N(C)C(=O)[C@@H]12)S(=O)(=O)c1ccc(OC)cc1 the results were LANA-H2A inh active.
`O=C(N/N=C/c1ccc([N+](=O)[O-])s1)c1ccccc1` gave MEX-5 binding -4.5, EBV gp42 inh -4.0, RanGTP-Imp inh -0.2, Runt-SMMHC FRET -12.8, Runt-CBFb FRET 0.3 and LANA-H2A inh 4.7.
For Cn1c(CNC(=O)c2ccco2)nnc1SCC(=O)c1ccc(Br)cc1 the results were MEX-5 binding -0.8, RanGTP-Imp inh 2.1 and LANA-H2A inh -4.6.
`CCC(=O)Nc1nc(C)c(-c2csc(Nc3ccc(C(=O)O)cc3)n2)s1` gave MEX-5 binding 1.5 and RanGTP-Imp inh -3.8.
`COC(=O)C1=CN(Cc2ccc(OC)cc2)C=C(C(=O)OC)C1c1ccsc1` gave MEX-5 binding -0.9, EBV gp42 inh -18.4, RanGTP-Imp inh inconclusive, Runt-SMMHC FRET 134.1*, Runt-CBFb FRET 68.1* and LANA-H2A inh 2.0.
Screening COc1ccc(-c2cn[nH]c2-c2ccc(OCC(=O)NN)cc2O)cc1OC returned MEX-5 binding -45.6*, RanGTP-Imp inh -3.2 and LANA-H2A inh 2.0.
N#Cc1ccc(-c2ccc(OCC(=O)NCCCN3CCCC3=O)cc2)cc1 was read as MEX-5 binding 2.0, EBV gp42 inh 8.2, RanGTP-Imp inh 0.9, Runt-SMMHC FRET -1.9, Runt-CBFb FRET -2.3 and LANA-H2A inh 3.5.
For Brc1ccc(C2=CSC3=NCCN23)cc1 the results were MEX-5 binding -1.2, EBV gp42 inh 10.0, RanGTP-Imp inh 3.1, Runt-SMMHC FRET -1.2, Runt-CBFb FRET -0.2 and LANA-H2A inh 4.2.
For Cc1cc(C)nc(Nc2n[nH]c(-c3ccccc3Br)n2)n1 the results were MEX-5 binding 1.9, EBV gp42 inh -0.4, RanGTP-Imp inh -1.3, Runt-SMMHC FRET 1.6, Runt-CBFb FRET 0.0 and LANA-H2A inh 17.7*.
CCOc1ccc(S(=O)(=O)N2CCCC(C(=O)NCc3ccccn3)C2)cc1C (configuration not stated) was read as MEX-5 binding 1.5, RanGTP-Imp inh -4.0 and LANA-H2A inh -4.5.
O=C(O)c1ccc(N/N=C/c2ccc(-c3ccc(Br)cc3)o2)cc1 was read as MEX-5 binding -2.3, RanGTP-Imp inh 70.1* and LANA-H2A inh 0.5.
CC(C)NC(=O)N(C)C[C@H]1Oc2c(cccc2N(C)C)C(=O)N([C@H](C)CO)C[C@@H]1C was read as LANA-H2A inh 1.7.
Screening Cc1c(CCO)c(=O)[nH]n1S(=O)(=O)c1ccccc1 returned MEX-5 binding 1.7, EBV gp42 inh 3.2, RanGTP-Imp inh 4.4, Runt-SMMHC FRET 3.4, Runt-CBFb FRET 0.3 and LANA-H2A inh 0.4.

Screening data as filed in PubChem BioAssay.
